In ChEMBL document CHEMBL1629526, “4-[1-(Substituted aryl/alkyl carbonyl)-benzoimidazol-2-yl]-benzenesulfonic acids: synthesis, antimicrobial activity, QSAR studies, and antiviral evaluation” (Eur J Med Chem, 2010):
In brackets after ≈: the same amount, converted by molar mass.

Key:
Influenza A virus [1] = assay: Antiviral activity against Influenza A H3N2 virus subtype infected in MDCK cells assessed as inhibition of virus induced cytopathicity by visual scoring of CPE; format: functional, organism-based
Felid alphaherpesvirus 1 = assay: Antiviral activity against Feline herpesvirus 1 infected in cat CRFK cells assessed as inhibition of virus induced cytopathicity after 2 to 4 days by MTS assay; format: functional, organism-based; conditions: Felid alphaherpesvirus 1, CRFK
[2] = Cytotoxicity against cat CRFK cells assessed as cell viability by MTS assay; format: cell-based, Felis catus; conditions: crfk
In short: (§1)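 Uninfected cultures were run in parallel with the antiviral assays. Viability was read by colorimetric formazan MTS assay.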

Escherichia coli = assay: Antimicrobial activity against Escherichia coli after 24 hrs by tube dilution method; format: functional
Influenza B virus [3] = assay: Antiviral activity against Influenza B virus infected in MDCK cells assessed as inhibition of virus induced cytopathicity after 2 to 4 days by MTS assay; format: functional, organism-based
HeLa = assay: Cytotoxicity against human HeLa cells assessed as cell viability by MTS assay; format: cell-based; conditions: hela; in short: as §1
[4] = Cytotoxicity against human HeLa cells assessed as altered cell morphology; format: cell-based
In short: (§2)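 Uninfected cell cultures run alongside the antiviral assays, exposed to serial compound dilutions and incubated at 37 °C for 2–4 days. Toxicity was scored microscopically and reported as the minimum cytotoxic concentration (MCC), the lowest concentration causing a detectable change in normal cell morphology.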

Feline coronavirus = assay: Antiviral activity against Feline coronavirus infected in cat CRFK cells assessed as inhibition of virus induced cytopathicity after 2 to 4 days by MTS assay; format: functional, organism-based; conditions: Alphacoronavirus 1, CRFK
Bacillus subtilis = assay: Antimicrobial activity against Bacillus subtilis after 24 hrs by tube dilution method; format: functional
In short: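 Serial dilutions in double-strength nutrient broth (I.P.) with ciprofloxacin as reference, tube dilution, incubated 37 °C for 24 h. MIC is the lowest concentration that inhibited growth.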

[5] = Cytotoxicity against MDCK cells assessed as altered cell morphology; format: cell-based, Canis lupus familiaris; conditions: dog; in short: as §2
Aspergillus niger = assay: Antimicrobial activity against Aspergillus niger after 7 days by tube dilution method; format: functional; conditions: 168 h
Vaccinia virus = assay: Antiviral activity against Vaccinia virus infected in HEL cells assessed as inhibition of virus induced cytopathicity after 2 to 4 days by MTS assay; format: functional, organism-based; conditions: Orthopoxvirus vaccinia
[6] = system: Respiratory syncytial virus; assay: Antiviral activity against Respiratory syncytial virus infected in human HeLa cells assessed as inhibition of virus induced cytopathicity after 2 to 4 days by MTS assay; format: functional, organism-based
Coxsackievirus B4 [7] = assay: Antiviral activity against coxsackievirus B4 infected in human HeLa cells assessed as inhibition of virus induced cytopathicity after 2 to 4 days by MTS assay; format: functional, organism-based; conditions: Enterovirus B
Staphylococcus aureus = assay: Antimicrobial activity against Staphylococcus aureus after 24 hrs by tube dilution method; format: functional
[8] = system: Vesicular stomatitis virus; assay: Antiviral activity against Vesicular stomatitis virus infected in human HeLa cells assessed as inhibition of virus induced cytopathicity after 2 to 4 days by MTS assay; format: functional, organism-based
[9] = system: Vesicular stomatitis virus; assay: Antiviral activity against Vesicular stomatitis virus infected in HEL cells assessed as inhibition of virus induced cytopathicity after 2 to 4 days by MTS assay; format: functional, organism-based
Sindbis virus = assay: Antiviral activity against Sindbis virus infected in african green monkey Vero cells assessed as inhibition of virus induced cytopathicity after 2 to 4 days by MTS assay; format: functional, organism-based
Influenza B virus [10] = assay: Antiviral activity against Influenza B virus infected in MDCK cells assessed as inhibition of virus induced cytopathicity by visual scoring of CPE; format: functional, organism-based
MDCK = assay: Cytotoxicity against MDCK cells assessed as cell viability by MTS assay; format: cell-based, Canis lupus familiaris; conditions: dog, mdck; in short: as §1
[11] = system: Vesicular stomatitis virus; assay: Antiviral activity against Vesicular stomatitis virus infected in human HeLa cells assessed as inhibition of virus induced cytopathicity by visual scoring of CPE; format: functional, organism-based
[12] = Cytotoxicity against african green monkey Vero cells assessed as altered cell morphology; format: cell-based; conditions: chlorocebus sabaeus; in short: as §2
[13] = system: Mammalian orthoreovirus 1; assay: Antiviral activity against Reovirus 1 virus infected in african green monkey Vero cells assessed as inhibition of virus induced cytopathicity after 2 to 4 days by MTS assay; format: functional, organism-based; conditions: Mammalian orthoreovirus 1, Vero
[14] = Cytotoxicity against human HEL cells assessed as altered cell morphology; format: cell-based; in short: as §2
[15] = system: Respiratory syncytial virus; assay: Antiviral activity against Respiratory syncytial virus infected in human HeLa cells assessed as inhibition of virus induced cytopathicity by visual scoring of CPE; format: functional, organism-based
Human alphaherpesvirus 1 [16] = assay: Antiviral activity against Herpes simplex virus 1 KOS infected in HEL cells assessed as inhibition of virus induced cytopathicity after 2 to 4 days by MTS assay; format: functional, organism-based; conditions: Human alphaherpesvirus 1, KOS
Human respirovirus 3 = assay: Antiviral activity against parainfluenza-3 virus infected in african green monkey Vero cells assessed as inhibition of virus induced cytopathicity after 2 to 4 days by MTS assay; format: functional, organism-based; conditions: Human respirovirus 3, Vero
Coxsackievirus B4 [17] = assay: Antiviral activity against coxsackievirus B4 infected in human HeLa cells assessed as inhibition of virus induced cytopathicity by visual scoring of CPE; format: functional, organism-based; conditions: Enterovirus B
Punta Toro virus = assay: Antiviral activity against Punta Toro virus infected in african green monkey Vero cells assessed as inhibition of virus induced cytopathicity after 2 to 4 days by MTS assay; format: functional, organism-based
Candida albicans = assay: Antimicrobial activity against Candida albicans after 48 hrs by tube dilution method; format: functional
Coxsackievirus B4 [18] = assay: Antiviral activity against Coxsackie virus B4 infected in african green monkey Vero cells assessed as inhibition of virus induced cytopathicity after 2 to 4 days by MTS assay; format: functional, organism-based; conditions: Enterovirus B
Influenza A virus [19] = assay: Antiviral activity against Influenza A H3N2 virus subtype infected in MDCK cells assessed as inhibition of virus induced cytopathicity after 2 to 4 days by MTS assay; format: functional, organism-based
Human alphaherpesvirus 2 = assay: Antiviral activity against Herpes simplex virus 2 G infected in HEL cells assessed as inhibition of virus induced cytopathicity after 2 to 4 days by MTS assay; format: functional, organism-based; conditions: Human alphaherpesvirus 2, strain G
Human alphaherpesvirus 1 [20] = assay: Antiviral activity against thymidine kinase deficient acyclovir-resistant Herpes simplex virus 1 KOS infected in HEL cells assessed as inhibition of virus induced cytopathicity after 2 to 4 days by MTS assay; format: functional, organism-based; conditions: Human alphaherpesvirus 1, KOS

Compound	EC50 (Influenza A virus [1])	EC50 (Felid alphaherpesvirus 1)	CC50 [2]	MBC (Escherichia coli)	EC50 (Influenza B virus [3])	CC50 (HeLa)	MCC [4]	EC50 (Feline coronavirus)	MBC (Bacillus subtilis)	MCC [5]	MFC (Aspergillus niger)	EC50 (Vaccinia virus)	EC50 [6]	EC50 (Coxsackievirus B4 [7])	MBC (Staphylococcus aureus)	EC50 [8]	EC50 [9]	EC50 (Sindbis virus)	EC50 (Influenza B virus [10])	CC50 (MDCK)	other results
Cc1ccc(C(=O)n2c(-c3ccc(S(=O)(=O)O)cc3)nc3ccccc32)cc1	> 100 µg/mL	> 100 µg/mL	> 100 µg/mL	25 µg/mL (≈ 63.7 µM)	> 100 µg/mL	> 100 µg/mL	> 100 µg/mL	> 100 µg/mL	6.25 µg/mL (≈ 15.9 µM)	> 100 µg/mL	> 50 µg/mL	> 100 µg/mL	> 100 µg/mL	> 100 µg/mL	12.5 µg/mL (≈ 31.9 µM)	> 100 µg/mL	> 100 µg/mL	> 100 µg/mL	> 100 µg/mL	> 100 µg/mL	EC50 [11]: > 100 µg/mL; MCC [12]: > 100 µg/mL; EC50 [13]: > 100 µg/mL; MCC [14]: > 100 µg/mL; EC50 [15]: > 100 µg/mL; EC50 (Human alphaherpesvirus 1 [16]): > 100 µg/mL; EC50 (Human respirovirus 3): > 100 µg/mL; EC50 (Coxsackievirus B4 [17]): > 100 µg/mL; EC50 (Punta Toro virus): > 100 µg/mL; MFC (Candida albicans): 50 µg/mL (≈ 127 µM); EC50 (Coxsackievirus B4 [18]): > 100 µg/mL; EC50 (Influenza A virus [19]): > 100 µg/mL; EC50 (Human alphaherpesvirus 2): > 100 µg/mL; EC50 (Human alphaherpesvirus 1 [20]): > 100 µg/mL
O=C(c1ccc([N+](=O)[O-])cc1)n1c(-c2ccc(S(=O)(=O)O)cc2)nc2ccccc21	> 100 µg/mL	> 100 µg/mL	> 100 µg/mL	1.56 µg/mL (≈ 3.68 µM)	> 100 µg/mL	> 100 µg/mL	> 100 µg/mL	> 100 µg/mL	50 µg/mL (≈ 118 µM)	> 100 µg/mL	> 50 µg/mL	> 100 µg/mL	> 100 µg/mL	> 100 µg/mL	50 µg/mL (≈ 118 µM)	> 100 µg/mL	> 100 µg/mL	> 100 µg/mL	> 100 µg/mL	> 100 µg/mL	EC50 [11]: > 100 µg/mL; MCC [12]: > 100 µg/mL; EC50 [13]: > 100 µg/mL; MCC [14]: > 100 µg/mL; EC50 [15]: > 100 µg/mL; EC50 (Human alphaherpesvirus 1 [16]): > 100 µg/mL; EC50 (Human respirovirus 3): > 100 µg/mL; EC50 (Coxsackievirus B4 [17]): > 100 µg/mL; EC50 (Punta Toro virus): > 100 µg/mL; MFC (Candida albicans): 25 µg/mL (≈ 59 µM); EC50 (Coxsackievirus B4 [18]): > 100 µg/mL; EC50 (Influenza A virus [19]): > 100 µg/mL; EC50 (Human alphaherpesvirus 2): > 100 µg/mL; EC50 (Human alphaherpesvirus 1 [20]): > 100 µg/mL
